Measured values as given in ChEMBL document CHEMBL4339229, “Chalcones and Chalcone-mimetic Derivatives as Notch Inhibitors in a Model of T-cell Acute Lymphoblastic Leukemia” (ACS Med Chem Lett, 2019).
Calls of active or inactive are those of the source.

How the values were obtained:
KOPTK1 [1] = assay: Antiproliferative activity against human KOPTK1 cells harboring activating Notch1 gene mutations assessed as reduction in cell viability at 2.5 uM incubated for 36 hrs by MTS assay; type: functional
Summary of the method: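 Single-point MTS viability screen in KOPTK1 T-ALL cells: 2.5 μM compound or DMSO vehicle for 36 h; viability expressed relative to DMSO; 30% viability decrease used as screening threshold; two independent experiments in triplicate, mean ± SEM.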

[2] = biological target: Neurogenic locus notch homolog protein 1 (Homo sapiens) (UniProt P46531); assay: Inhibition of NOTCH1 signalling in human KOPTK1 cells harboring activating Notch1 gene mutations assessed as reduction in N1Val protein expression at 2.5 uM incubated for 36 hrs by Western blot analysis; type: cell-based
Neurogenic locus notch homolog protein 1 (Homo sapiens), sequence (P46531 whole entry, the tested form may be a part): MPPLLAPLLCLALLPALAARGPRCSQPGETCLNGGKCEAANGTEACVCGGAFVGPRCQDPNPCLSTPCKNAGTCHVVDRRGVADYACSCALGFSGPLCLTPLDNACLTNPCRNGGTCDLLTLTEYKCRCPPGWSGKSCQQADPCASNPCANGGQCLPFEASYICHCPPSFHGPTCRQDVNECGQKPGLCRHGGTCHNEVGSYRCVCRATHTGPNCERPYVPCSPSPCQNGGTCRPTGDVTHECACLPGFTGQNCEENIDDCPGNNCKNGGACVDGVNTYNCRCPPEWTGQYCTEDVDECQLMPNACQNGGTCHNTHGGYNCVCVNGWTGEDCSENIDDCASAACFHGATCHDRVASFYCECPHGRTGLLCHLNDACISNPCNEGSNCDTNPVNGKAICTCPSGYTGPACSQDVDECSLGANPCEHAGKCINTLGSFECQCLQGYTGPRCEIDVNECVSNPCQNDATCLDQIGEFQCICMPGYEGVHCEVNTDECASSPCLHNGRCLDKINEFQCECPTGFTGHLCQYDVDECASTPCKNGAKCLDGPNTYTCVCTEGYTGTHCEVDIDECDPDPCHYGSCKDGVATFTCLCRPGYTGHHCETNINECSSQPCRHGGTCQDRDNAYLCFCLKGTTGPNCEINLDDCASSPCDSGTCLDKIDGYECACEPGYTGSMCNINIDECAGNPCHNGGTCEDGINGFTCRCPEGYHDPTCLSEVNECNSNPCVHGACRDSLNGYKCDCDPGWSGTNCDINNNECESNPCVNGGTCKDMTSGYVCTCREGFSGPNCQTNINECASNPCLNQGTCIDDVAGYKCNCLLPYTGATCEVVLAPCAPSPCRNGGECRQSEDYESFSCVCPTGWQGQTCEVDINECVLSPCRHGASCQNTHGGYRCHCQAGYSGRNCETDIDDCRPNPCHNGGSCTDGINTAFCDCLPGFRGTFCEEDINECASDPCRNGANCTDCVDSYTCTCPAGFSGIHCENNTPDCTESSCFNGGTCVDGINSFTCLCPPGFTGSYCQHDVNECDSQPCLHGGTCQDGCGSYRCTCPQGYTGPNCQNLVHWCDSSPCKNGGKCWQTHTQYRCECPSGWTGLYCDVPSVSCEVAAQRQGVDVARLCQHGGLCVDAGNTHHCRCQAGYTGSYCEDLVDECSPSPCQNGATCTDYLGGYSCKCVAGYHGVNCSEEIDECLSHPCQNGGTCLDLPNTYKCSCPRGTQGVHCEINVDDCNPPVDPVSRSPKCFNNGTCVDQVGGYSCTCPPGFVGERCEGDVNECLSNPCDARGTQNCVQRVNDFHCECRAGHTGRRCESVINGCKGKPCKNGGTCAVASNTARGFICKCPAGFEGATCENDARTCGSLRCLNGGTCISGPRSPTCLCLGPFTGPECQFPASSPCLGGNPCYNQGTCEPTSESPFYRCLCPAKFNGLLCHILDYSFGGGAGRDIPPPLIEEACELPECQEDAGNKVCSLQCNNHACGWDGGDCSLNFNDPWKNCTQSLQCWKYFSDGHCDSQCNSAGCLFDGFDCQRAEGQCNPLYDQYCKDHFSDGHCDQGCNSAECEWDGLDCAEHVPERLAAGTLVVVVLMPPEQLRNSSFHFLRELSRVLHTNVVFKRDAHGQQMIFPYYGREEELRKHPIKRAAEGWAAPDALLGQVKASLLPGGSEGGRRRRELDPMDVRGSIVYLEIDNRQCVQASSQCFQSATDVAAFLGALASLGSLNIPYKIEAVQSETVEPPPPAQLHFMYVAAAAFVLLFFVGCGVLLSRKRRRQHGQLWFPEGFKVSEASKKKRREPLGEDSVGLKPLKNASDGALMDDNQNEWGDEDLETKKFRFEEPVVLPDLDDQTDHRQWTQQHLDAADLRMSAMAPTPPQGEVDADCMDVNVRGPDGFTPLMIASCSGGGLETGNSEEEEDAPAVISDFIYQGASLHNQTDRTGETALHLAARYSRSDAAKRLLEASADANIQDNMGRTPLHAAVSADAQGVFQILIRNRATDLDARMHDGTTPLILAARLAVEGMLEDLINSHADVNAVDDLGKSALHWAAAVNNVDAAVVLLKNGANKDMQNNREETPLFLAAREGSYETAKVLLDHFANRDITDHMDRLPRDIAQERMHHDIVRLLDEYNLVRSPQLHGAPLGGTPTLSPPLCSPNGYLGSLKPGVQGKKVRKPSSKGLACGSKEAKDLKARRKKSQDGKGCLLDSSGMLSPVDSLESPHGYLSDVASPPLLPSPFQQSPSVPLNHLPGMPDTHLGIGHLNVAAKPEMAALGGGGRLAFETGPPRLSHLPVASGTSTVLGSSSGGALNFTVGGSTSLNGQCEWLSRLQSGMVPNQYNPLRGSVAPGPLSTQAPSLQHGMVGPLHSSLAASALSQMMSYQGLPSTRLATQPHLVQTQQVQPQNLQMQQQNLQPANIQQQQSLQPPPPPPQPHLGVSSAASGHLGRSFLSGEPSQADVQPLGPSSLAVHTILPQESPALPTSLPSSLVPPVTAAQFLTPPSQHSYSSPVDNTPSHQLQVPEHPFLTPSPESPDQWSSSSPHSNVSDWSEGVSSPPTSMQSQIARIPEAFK
Summary of the method: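 KOPTK1 cells exposed 36 h to 2.5 μM compound or DMSO; endogenous activated Notch1 intracellular domain (N1Val) detected by Western blot with β-actin loading control; relative levels quantified by optical densitometry versus DMSO.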

[3] = biological target: Neurogenic locus notch homolog protein 1 (Homo sapiens) (UniProt P46531); assay: Inhibition of NOTCH1 signalling in human KOPTK1 cells harboring activating Notch1 gene mutations assessed as reduction in DELTEX1 mRNA expression at 2.5 uM incubated for 36 hrs by RT-PCR analysis; type: cell-based
Summary of the method: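 DELTEX1 (DTX1) relative gene expression measured in KOPTK1 cells after 36 h with 2.5 μM compound or DMSO vehicle; three independent experiments in triplicate, mean ± SEM.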

KOPTK1 [4] = assay: Antiproliferative activity against human KOPTK1 cells harboring activating Notch1 gene mutations assessed as reduction in cell viability incubated for 36 hrs by MTS assay; type: functional, cell-based; details: KOPTK1, 36 h
Summary of the method: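 Dose–response MTS proliferation assay in KOPTK1 cells at 0, 0.5, 1, 2.5, 5, 10, 20 and 50 μM for 36 h; IC50 taken as half-maximal growth-inhibitory concentration; three independent experiments in triplicate, mean ± SD.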

KOPTK1 [5] = assay: Induction of cell death in human KOPTK1 cells harboring activating Notch1 gene mutations assessed as increase in p27kip protein expression at 2.5 uM incubated for 36 hrs by Western blot analysis; type: functional, cell-based
Summary of the method: (§1)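 Western blot of KOPTK1 lysates probed for p27kip, full-length and cleaved PARP, β-actin as loading control.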

KOPTK1 [6] = assay: Induction of cell death in human KOPTK1 cells harboring activating Notch1 gene mutations assessed as increase in cleaved PARP protein expression at 2.5 uM incubated for 36 hrs by Western blot analysis; type: functional, cell-based; summary of the method: as §1
Jurkat = assay: Antiproliferative activity against human Jurkat cells assessed as reduction in cell viability at 2.5 uM incubated for 36 hrs by MTS assay; type: functional, cell-based
HaCaT = assay: Antiproliferative activity against immortalized human HaCaT cells assessed as reduction in cell viability at 2.5 uM incubated for 36 hrs by MTS assay; type: functional, cell-based

Row | Structure (SMILES) | Activity (KOPTK1 [1]) | inhibition [2] | inhibition [3] | IC50 (KOPTK1 [4]) [nM] | Activity (KOPTK1 [5]) | Activity (KOPTK1 [6]) | Activity (Jurkat) | Activity (HaCaT)
1 | COc1ccc(C(=O)/C=C/c2ccc(O)cc2)c(O)c1 | >=30% | Active | Active | 1910 | – | – | – | –
2 | COc1ccc(C(=O)/C=C/c2ccc(O)c(C)c2)c(O)c1 | >=30% | Active | Active | – | Active | Active | – | –
3 | Cc1ccc(C(=O)/C=C/c2ccc(O)cc2)cc1 | >=30% | Active | Active | 3830 | Active | inactive | – | –
4 | COc1ccc(C(=O)C2CCc3cc(O)ccc3C2)c(O)c1 (racemic) | >=30% | Active | Active | 2460 | Active | inactive | – | –
5 | COc1ccc2c(c1)CCC(C(=O)c1ccc(OC)cc1OC)C2 (racemic) | >=30% | Active | Active | 1370 | inactive | Active | Active | Active
6 | COc1ccc2c(c1)CC(C(=O)c1ccc(OC)cc1OC)CC2 (racemic) | >=30% | Active | Active | 720 | inactive | Active | Active | Active
